What was measured:
[1] = molecular target: Hepatitis C virus serine protease, NS3/NS4A (Hepatitis C virus, UniProt A3EZI9+D2K2A8, D168A); assay: Inhibition of HCV genotype 1a NS3/4A protease D168A mutant expressed in Escherichia coli BL21(DE3) using Ac-DE-Dap(QXL 520)-EE-Abu-psi-[COO]AS-C(5-FAMsp)-NH2 as substrate preincubated for 1 hr followed by substrate addition; parameters: species or system Hepatitis C virus subtype 1a
Summary of the method: (§1)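 Enzyme inhibition constants (Ki) were determined against GT1a NS3/4A protease in three forms: wild type, R155K and D168A.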

[2] = molecular target: Hepatitis C virus serine protease, NS3/NS4A (Hepatitis C virus, UniProt A3EZI9+D2K2A8); assay: Inhibition of wild type HCV genotype 1a NS3/4A protease expressed in Escherichia coli BL21(DE3) using Ac-DE-Dap(QXL 520)-EE-Abu-psi-[COO]AS-C(5-FAMsp)-NH2 as substrate preincubated for 1 hr followed by substrate addition; parameters: species or system Hepatitis C virus subtype 1a; summary of the method: as §1
[3] = molecular target: Hepatitis C virus serine protease, NS3/NS4A (Hepatitis C virus, UniProt A3EZI9+D2K2A8, R155K); assay: Inhibition of HCV genotype 1a NS3/4A protease R155K mutant expressed in Escherichia coli BL21(DE3) using Ac-DE-Dap(QXL 520)-EE-Abu-psi-[COO]AS-C(5-FAMsp)-NH2 as substrate preincubated for 1 hr followed by substrate addition; parameters: species or system Hepatitis C virus subtype 1a; summary of the method: as §1
[4] = system: Hepatitis C virus; assay: Antiviral activity against HCV genotype 1b Con1 harboring HCV genotype 1a H77 NS3 D168V mutant infected in human HuH7 cells assessed as inhibition of viral replication after 96 hrs by luciferase reporter gene assay; format: functional, organism-based, Hepacivirus hominis; settings: isolate Con1, Huh-7, 96 h
Summary of the method: (§2)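 Cell-based replicon antiviral assays against wild-type HCV and the R155K, A156T, D168A and D168V variants. Potency was expressed as EC50.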

[5] = system: Hepatitis C virus; assay: Antiviral activity against HCV genotype 1b Con1 harboring HCV genotype 1a H77 NS3 R155K mutant infected in human HuH7 cells assessed as inhibition of viral replication after 96 hrs by luciferase reporter gene assay; format: functional, organism-based, Hepacivirus hominis; settings: isolate Con1, Huh-7, 96 h; summary of the method: as §2
[6] = system: Hepatitis C virus; assay: Selectivity ratio of EC50 for HCV genotype 1b Con1 harboring HCV genotype 1a H77 NS3 D168V mutant infected in human HuH7 cells to EC50 for HCV genotype 1b Con1 harboring HCV genotype 1a H77 wild type NS3 infected in human HuH7 cells; format: functional, Hepacivirus hominis, isolate Con1
[7] = system: Hepatitis C virus; assay: Selectivity ratio of EC50 for HCV genotype 1b Con1 harboring HCV genotype 1a H77 NS3 A156T mutant infected in human HuH7 cells to EC50 for HCV genotype 1b Con1 harboring HCV genotype 1a H77 wild type NS3 infected in human HuH7 cells; format: functional, Hepacivirus hominis, isolate Con1
[8] = system: Hepatitis C virus; assay: Antiviral activity against HCV genotype 1b Con1 harboring HCV genotype 1a H77 NS3 A156T mutant infected in human HuH7 cells assessed as inhibition of viral replication after 96 hrs by luciferase reporter gene assay; format: functional, organism-based, Hepacivirus hominis; settings: isolate Con1, Huh-7, 96 h; summary of the method: as §2
[9] = system: Hepatitis C virus; assay: Antiviral activity against HCV genotype 1b Con1 harboring HCV genotype 1a H77 wild type NS3 infected in human HuH7 cells assessed as inhibition of viral replication after 96 hrs by luciferase reporter gene assay; format: functional, organism-based, Hepacivirus hominis; settings: isolate Con1, Huh-7, 96 h; summary of the method: as §2
[10] = system: Hepatitis C virus; assay: Antiviral activity against HCV genotype 1b Con1 harboring HCV genotype 1a H77 NS3 D168A mutant infected in human HuH7 cells assessed as inhibition of viral replication after 96 hrs by luciferase reporter gene assay; format: functional, organism-based, Hepacivirus hominis; settings: isolate Con1, Huh-7, 96 h; summary of the method: as §2
[11] = system: Hepatitis C virus; assay: Selectivity ratio of EC50 for HCV genotype 1b Con1 harboring HCV genotype 1a H77 NS3 R155K mutant infected in human HuH7 cells to EC50 for HCV genotype 1b Con1 harboring HCV genotype 1a H77 wild type NS3 infected in human HuH7 cells; format: functional, Hepacivirus hominis, isolate Con1
[12] = system: Hepatitis C virus; assay: Selectivity ratio of EC50 for HCV genotype 1b Con1 harboring HCV genotype 1a H77 NS3 D168A mutant infected in human HuH7 cells to EC50 for HCV genotype 1b Con1 harboring HCV genotype 1a H77 wild type NS3 infected in human HuH7 cells; format: functional, Hepacivirus hominis, isolate Con1

Row | SMILES | Ki [1] [nM] | Ki [2] [nM] | Ki [3] [nM] | EC50 [4] [nM] | EC50 [5] [nM] | Ratio EC50 [6] | Ratio EC50 [7] | EC50 [8] [nM] | EC50 [9] [nM] | EC50 [10] [nM] | Ratio EC50 [11] | Ratio EC50 [12]
1 | C=C[C@@H]1C[C@]1(NC(=O)[C@@H]1C[C@@H](Oc2nc3cc(OC)ccc3nc2C(F)(F)F)CN1C(=O)[C@@H](NC(=O)OC1CCCC1)C(C)(C)C)C(=O)NS(=O)(=O)C1CC1 | 703 | 34 | 26 | – | – | – | – | – | – | – | – | –
2 | C=C[C@@H]1C[C@]1(NC(=O)[C@@H]1C[C@@H](Oc2nc3cc(OC)ccc3nc2C(C)C)CN1C(=O)[C@@H](NC(=O)OC(C)(C)C)C(C)(C)C)C(=O)NS(=O)(=O)C1CC1 | 1090 | 32 | 49 | – | – | – | – | – | – | – | – | –
3 | C=C[C@@H]1C[C@]1(NC(=O)[C@@H]1C[C@@H](Oc2nc3cc(OC)ccc3nc2Cl)CN1C(=O)[C@@H](NC(=O)OC1CCCC1)C(C)(C)C)C(=O)NS(=O)(=O)C1CC1 | 99 | 3.8 | 4.1 | 54 | 40 | 7.3 | 40 | 292 | 7.4 | 50 | 5.4 | 6.8
4 | C=C[C@@H]1C[C@]1(NC(=O)[C@@H]1C[C@@H](Oc2nc3cc(OC)ccc3nc2CC)CN1C(=O)[C@@H](NC(=O)OC(C)(C)C)C(C)(C)C)C(=O)NS(=O)(=O)C1CC1 | 642 | 19 | 17 | > 500 | 50 | >21 | 3 | 73 | 24 | > 500 | 2.1 | >21
5 | C=C[C@@H]1C[C@]1(NC(=O)[C@@H]1C[C@@H](Oc2nc3cc(OC)ccc3nc2C)CN1C(=O)[C@@H](NC(=O)OC1CCCC1)C(C)(C)C)C(=O)NS(=O)(=O)C1(C)CC1 | 140 | 7.1 | 10 | 59 | 28 | 13 | 19 | 87 | 4.5 | 45 | 6.2 | 10
6 | C=C[C@@H]1C[C@]1(NC(=O)[C@@H]1C[C@@H](Oc2nc3cc(OC)ccc3nc2CC)CN1C(=O)[C@@H](NC(=O)OC1CCCC1)C(C)(C)C)C(=O)NS(=O)(=O)C1CC1 | 350 | 9.8 | 15 | – | – | – | – | – | – | – | – | –
7 | C=C[C@@H]1C[C@]1(NC(=O)[C@@H]1C[C@@H](Oc2nc3cc(OC)ccc3nc2C)CN1C(=O)[C@@H](NC(=O)OC(C)(C)C)C(C)(C)C)C(=O)NS(=O)(=O)C1CC1 | 290 | 18 | 8.5 | – | – | – | – | – | – | – | – | –
8 | C=C[C@@H]1C[C@]1(NC(=O)[C@@H]1C[C@@H](Oc2nc3cc(OC)ccc3nc2C(C)C)CN1C(=O)[C@@H](NC(=O)OC(C)(C)C)C(C)(C)C)C(=O)NS(=O)(=O)C1(C)CC1 | 1180 | 29 | 27 | – | – | – | – | – | – | – | – | –
9 | C=C[C@@H]1C[C@]1(NC(=O)[C@@H]1C[C@@H](Oc2nc3cc(OC)ccc3nc2CC)CN1C(=O)[C@@H](NC(=O)OC(C)(C)C)C(C)(C)C)C(=O)NS(=O)(=O)C1(C)CC1 | 385 | 16 | 14 | – | – | – | – | – | – | – | – | –
10 | C=C[C@@H]1C[C@]1(NC(=O)[C@@H]1C[C@@H]2CN1C(=O)[C@H](C(C)(C)C)NC(=O)O[C@@H]1C[C@H]1CCCCCc1nc3ccc(OC)cc3nc1O2)C(=O)NS(=O)(=O)C1(C)CC1 | – | – | – | 5.3 | 1.9 | – | – | 200 | 0.12 | 11 | – | –
11 | C=C[C@@H]1C[C@]1(NC(=O)[C@@H]1C[C@@H](Oc2nc3cc(OC)ccc3nc2CC)CN1C(=O)[C@@H](NC(=O)OC1CCCC1)C(C)(C)C)C(=O)NS(=O)(=O)C1(C)CC1 | 145 | 6.9 | 13 | – | – | – | – | – | – | – | – | –
12 | C=C[C@@H]1C[C@]1(NC(=O)[C@@H]1C[C@@H](Oc2nc3cc(OC)ccc3nc2C(F)(F)F)CN1C(=O)[C@@H](NC(=O)OC(C)(C)C)C(C)(C)C)C(=O)NS(=O)(=O)C1(C)CC1 | 513 | 46 | 12 | – | – | – | – | – | – | – | – | –
13 | C=C[C@@H]1C[C@]1(NC(=O)[C@@H]1C[C@@H](Oc2nc3cc(OC)ccc3nc2Cl)CN1C(=O)[C@@H](NC(=O)OC(C)(C)C)C(C)(C)C)C(=O)NS(=O)(=O)C1CC1 | 128 | 7.8 | 2.2 | 12 | 10 | 1.8 | 16 | 107 | 6.6 | 38 | 1.5 | 5.8
14 | C=C[C@@H]1C[C@]1(NC(=O)[C@@H]1C[C@@H](Oc2nc3cc(OC)ccc3nc2C(C)C)CN1C(=O)[C@@H](NC(=O)OC1CCCC1)C(C)(C)C)C(=O)NS(=O)(=O)C1CC1 | 985 | 17 | 55 | – | – | – | – | – | – | – | – | –
15 | C=C[C@@H]1C[C@]1(NC(=O)[C@@H]1C[C@@H](Oc2nc3cc(OC)ccc3nc2C(C)C)CN1C(=O)[C@@H](NC(=O)OC1CCCC1)C(C)(C)C)C(=O)NS(=O)(=O)C1(C)CC1 | 1000 | 21 | 43 | – | – | – | – | – | – | – | – | –
16 | C=C[C@@H]1C[C@]1(NC(=O)[C@@H]1C[C@@H](Oc2nc3cc(OC)ccc3nc2Cl)CN1C(=O)[C@@H](NC(=O)OC1CCCC1)C(C)(C)C)C(=O)NS(=O)(=O)C1(C)CC1 | 51 | 3.9 | 5.2 | 23 | 27 | 7.4 | 53 | 163 | 3.1 | 25 | 8.7 | 8.1
17 | CCc1nc2ccc(OC)cc2nc1O[C@@H]1C[C@H]2C(=O)N[C@]3(C(=O)NS(=O)(=O)C4CC4)C[C@H]3/C=C\CCCCC[C@H](NC(=O)OC(C)(C)C)C(=O)N2C1 | 91 | 2 | 3.1 | – | – | 28 | 29 | – | – | – | 5.5 | 19
18 | C=C[C@@H]1C[C@]1(NC(=O)[C@@H]1C[C@@H](Oc2nc3cc(OC)ccc3nc2C)CN1C(=O)[C@@H](NC(=O)OC(C)(C)C)C(C)(C)C)C(=O)NS(=O)(=O)C1(C)CC1 | 265 | 14 | 14 | – | – | – | – | – | – | – | – | –
19 | C=C[C@@H]1C[C@]1(NC(=O)[C@@H]1C[C@@H](Oc2nc3cc(OC)ccc3nc2Cl)CN1C(=O)[C@@H](NC(=O)OC(C)(C)C)C(C)(C)C)C(=O)NS(=O)(=O)C1(C)CC1 | 119 | 6.1 | 3.8 | 12 | 10 | 1.9 | 16 | 100 | 6.3 | 30 | 1.6 | 4.8
20 | C=C[C@@H]1C[C@]1(NC(=O)[C@@H]1C[C@@H](Oc2nc3cc(OC)ccc3nc2C(F)(F)F)CN1C(=O)[C@@H](NC(=O)OC(C)(C)C)C(C)(C)C)C(=O)NS(=O)(=O)C1CC1 | 723 | 87 | 24 | – | – | – | – | – | – | – | – | –
21 | C=C[C@@H]1C[C@]1(NC(=O)[C@@H]1C[C@@H](Oc2nc3cc(OC)ccc3nc2C(F)(F)F)CN1C(=O)[C@@H](NC(=O)OC1CCCC1)C(C)(C)C)C(=O)NS(=O)(=O)C1(C)CC1 | 516 | 22 | 22 | – | – | – | – | – | – | – | – | –
22 | C=C[C@@H]1C[C@]1(NC(=O)[C@@H]1C[C@@H](Oc2nc3cc(OC)ccc3nc2C)CN1C(=O)[C@@H](NC(=O)OC1CCCC1)C(C)(C)C)C(=O)NS(=O)(=O)C1CC1 | 144 | 9.2 | 9.6 | 150 | 48 | 15 | 16 | 164 | 10 | 101 | 4.8 | 10

From ChEMBL document CHEMBL4196119, “Quinoxaline-Based Linear HCV NS3/4A Protease Inhibitors Exhibit Potent Activity against Drug Resistant Variants” (ACS Med Chem Lett, 2018)
